In all, about 97,000 compounds went through this assay and about 770 (0.79%) were called active. The sample holds actives, similar compounds and a random draw of the others, so the mix is not that of the screen.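 The calls were made as follows: active = inhibition above the screen-wide mean plus 3 SD (cut at about 35% in these data); inactive = the rest.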
The molecules below were run against Protein Rev (Human immunodeficiency virus type 1 group M subtype B (isolate WMJ22)) (UniProt P05866) (assay: HIV-1 Rev-RRE binding inhibitors, primary screen, biochemical, FRET, protein-RNA interaction (AID 704;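 also: 0% = median DMSO wells and 100% = median Neomycin B control wells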)). Settings: Rev peptide-RRE RNA binding, at 8 µM, hits give high values.
Chain of Protein Rev (Human immunodeficiency virus type 1 group M subtype B (isolate WMJ22)) (P05866 whole entry, looked up): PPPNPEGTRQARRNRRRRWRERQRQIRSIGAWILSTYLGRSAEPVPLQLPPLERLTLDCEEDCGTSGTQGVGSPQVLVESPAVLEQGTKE
Outline: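 Test system: Cy5-tagged RRE RNA duplex with fluorescein-tagged Rev peptide | Read-out: % inhibition of FRET ratio versus controls | Probe or stimulus: Labelled Rev peptide | Incubation: 5 min RNA-compound premix plus 15 min binding step, 25 °C | Technique: FRET fluorescence readout | Benchmarks: DMSO low control, neomycin B high control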

inhibition, active:
CCOC(=O)c1cc2n(c1N)-c1ccccc1C2=O 107% [fluorescence artefact?]
COc1cc(N2CCCC2)c(OC)cc1/C=C(/C#N)c1cccc(Br)c1 115% [fluorescence artefact?]
CCCN1CC=C2C(C#N)=C(N)C(C#N)(C#N)C(c3cc(OC)ccc3OC)C2C1 (configuration not stated) 71.8%

inhibition, inactive:
COC(=O)C1=C(C)N=C2SC(C)C(=O)N2C1/C=C/c1ccccc1 (configuration not stated) 4.63%
C=C(Cl)COC(=O)C1C2C=CC(C2)C1C(=O)O (configuration not stated) 3.94%
COc1cnc(SCc2ccc(Cl)c(Cl)c2)nc1Cl 10%
CCN(CC)C(=O)CSc1ncnc2c1cnn2-c1ccccc1 9.25%
CCOC(=O)c1c(NC(=S)NC(=O)c2ccco2)sc2c1CCCC2 0.19%
O=C(O)c1ccccc1NC(=S)NC(NC(=O)c1ccccc1[N+](=O)[O-])C(Cl)(Cl)Cl (configuration not stated) -3.09%
COc1ccc(Nc2nc(=O)[nH]nc2C)cc1 4.41%
COC(=O)/C(NC(C)=O)=C(\C)c1ccc(Cl)cc1 1.2%
CN1OC(COC(=O)c2ccc(Cl)cc2)CC1c1ccccc1 (configuration not stated) 7.44%
O=C(COc1ccc(/C=N/NS(=O)(=O)c2ccccc2)cc1)NCCc1ccccc1 6.41%
CCS(=O)(=O)Nc1ccc(C2=NN(S(=O)(=O)c3ccc(F)cc3)C(c3ccco3)C2)cc1 (configuration not stated) 3.07%
O=C(NCc1cccnc1)c1cccnc1Sc1ccc(Cl)cc1 5.95%
CCCNC(=O)c1c(N)n(-c2ccc(S(N)(=O)=O)cc2)c2nc3ccccc3nc12 1.66%
CC(CN1CCOCC1)c1ccccc1 (configuration not stated) 10.4%
CCC(C)n1c(-c2cc(OC)c(OC)c(OC)c2)nc2nc3ccccc3nc21 (configuration not stated) 2.36%
CCN(CC)c1ccc(NC(=O)c2ccc(Cl)nc2)cc1 -7.72%
Cc1ccc2nc(Nc3ccccc3O)nc(-c3ccccc3)c2c1 9.78%
CCCCCCn1c(CN2CCCC(C)C2)nc2c1c(=O)n(C)c(=O)n2C (configuration not stated) 7.64%
Cc1ccc(Sc2cc(N3CCOCC3)nc(-c3ccccc3)n2)cc1 12.8%
Cc1cccc(CSc2nnc(NC(=O)CSc3nnc(C)s3)s2)c1 2.97%
O=C(C1=C(O)C(=O)N(Cc2ccccc2)C1c1cccnc1)c1ccco1 (configuration not stated) 7.49%
COc1ccc(CN(CC(=O)NC2CCCC2)C(=O)CCC(=O)Nc2cc(C)on2)cc1 -2.37%
CC1=NN(Cc2ccccc2)C(=O)/C1=C/c1ccc(N(C)C)cc1 13.1%
COc1ccc(CNC(=O)C2CCC(CNc3c(N4CCOCC4)c(=O)c3=O)CC2)cc1 (configuration not stated) -0.22%

Source: PubChem BioAssay AID704 (The Scripps Research Institute Molecular Screening Center, 2007)
